Experimental data as given in ChEMBL document CHEMBL4732155 (Eur J Med Chem, 2021).
Activity calls are given as the source filed them. The rule behind the calls is not given here.

How the values were obtained:
[1] = Effect on GOLGA3 expression in human HCT-116 cells at 30 uM measured after 6 hrs by LC-MS/MS analysis relative to control; format: functional
Procedure, shortened: (§1)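 HCT116 cells treated 6 h with DMSO, 15 μM or 30 μM compound, then pelleted. Peptides (1 μg) separated on a 25 cm C18 nano-column with a 136 min gradient and analysed by label-free LC-MS/MS on an Orbitrap Eclipse. Searched against the UniProt human database and quantified from normalized abundance. Two independent biological replicates per group; log2 fold change versus DMSO, p < 0.05.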

[2] = Effect on PLEC expression in human HCT-116 cells at 30 uM measured after 6 hrs by LC-MS/MS analysis relative to control; format: functional; procedure, shortened: as §1
[3] = Effect on LAMP1 expression in human HCT-116 cells at 15 uM measured after 6 hrs by LC-MS/MS analysis relative to control; format: functional; procedure, shortened: as §1
[4] = Effect on ZFAND1 expression in human HCT-116 cells at 30 uM measured after 6 hrs by LC-MS/MS analysis relative to control; format: functional; procedure, shortened: as §1
[5] = Inhibition of yeast Cdc48 T532C mutant assessed as reduction in ATPase activity measured after 60 mins by biomol green reagent based assay; design: species or system Saccharomyces cerevisiae
Procedure, shortened: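 Yeast Cdc48 ATPase activity with 200 μM ATP in Tris pH 7.4 buffer containing MgCl2, EDTA, TCEP and Triton X-100, 60 min at room temperature. Biomol Green read at 635 nm. Eight-dose titration; IC50 from six replicates.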

[6] = Effect on AP2M1 expression in human HCT-116 cells at 15 uM measured after 6 hrs by LC-MS/MS analysis relative to control; format: functional; procedure, shortened: as §1
[7] = target: T1, Transitional endoplasmic reticulum ATPase (Homo sapiens, UniProt P55072); assay: Irreversible inhibition of p97 in human HeLa cells assessed as reduction in p97-dependent reporter substrate UbG76V-GFP degradation preincubated followed by washout and measured after 17 hrs by luciferase reporter gene assay; format: cell-based; details: in the assay text read “GFP fluorescence assay” for “luciferase reporter gene assay”
Procedure, shortened: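 HeLa cells expressing UbG76V-GFP/ODD-Luc, 5000 cells/well in DMEM with 2.5% FBS. Pretreated with 4 μM MG132 for 60 min at 37 °C, PBS-washed, then given cycloheximide plus compound for 120 min. After washout, GFP decay followed in cycloheximide for an additional 17 h. GFP read by high-content imaging; luciferase read with D-luciferin; quadruplicates.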
Target sequence in this assay (P55072 2-806 limits assumed): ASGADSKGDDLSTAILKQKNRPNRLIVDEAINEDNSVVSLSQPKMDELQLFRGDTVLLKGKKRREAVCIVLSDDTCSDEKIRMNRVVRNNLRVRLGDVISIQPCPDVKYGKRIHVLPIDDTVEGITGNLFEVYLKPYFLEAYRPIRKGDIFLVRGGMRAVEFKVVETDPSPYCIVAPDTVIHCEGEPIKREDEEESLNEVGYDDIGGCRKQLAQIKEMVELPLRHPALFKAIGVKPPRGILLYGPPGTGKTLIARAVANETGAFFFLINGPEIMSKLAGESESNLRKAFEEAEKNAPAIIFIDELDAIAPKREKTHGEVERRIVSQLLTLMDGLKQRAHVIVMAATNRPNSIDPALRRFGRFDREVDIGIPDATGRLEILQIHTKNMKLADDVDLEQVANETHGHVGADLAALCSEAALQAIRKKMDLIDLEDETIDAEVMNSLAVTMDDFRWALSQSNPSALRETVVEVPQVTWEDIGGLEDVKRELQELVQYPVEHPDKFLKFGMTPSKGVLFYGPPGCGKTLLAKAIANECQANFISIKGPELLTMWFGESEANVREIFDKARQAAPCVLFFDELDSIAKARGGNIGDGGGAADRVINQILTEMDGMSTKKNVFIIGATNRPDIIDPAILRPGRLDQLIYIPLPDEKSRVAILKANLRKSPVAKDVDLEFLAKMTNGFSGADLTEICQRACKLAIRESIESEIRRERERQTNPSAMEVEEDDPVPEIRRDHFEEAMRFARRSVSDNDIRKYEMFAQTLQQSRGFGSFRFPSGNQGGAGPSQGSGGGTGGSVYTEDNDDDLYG

[8] = Inhibition of His6-tagged p97 C522T mutant (unknown origin) expressed in Escherichia coli BL21 (DE3) assessed as reduction in ATPase activity measured after 60 mins by biomol green reagent based assay; design: species or system Homo sapiens
Procedure, shortened: (§2)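 His6-p97 expressed in E. coli BL21(DE3), purified by Ni-NTA and gel filtration (500–600 kDa fractions, ≥95% pure). Phosphate read by Biomol Green at 635 nm. Eight-dose titrations; IC50 from six replicates. Thiol tests added DTT or cysteine during preincubation.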

[9] = Inhibition of proteasomal turnover of p97-independent ODD-luciferase reporter substrate in human HeLa cells incubated for 120 mins by luciferase reporter gene assay; format: functional, cell-based; details: 2 h
Procedure, shortened: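 HeLa cells co-expressing UbG76V-GFP and ODD-Luc were seeded at 5000/well in clear DMEM with 2.5% FBS. They were pretreated with 4 μM MG132 for 60 min at 37 °C, washed with PBS, then given cycloheximide plus compound for 120 min at 37 °C and washed. GFP was read by high-content confocal imaging, then luminescence after 10 min with D-luciferin at r.t. IC50 was fitted from quadruplicates.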

[10] = target: T1, Transitional endoplasmic reticulum ATPase; assay: Inhibition of His6-tagged p97 (unknown origin) expressed in Escherichia coli BL21 (DE3) assessed as reduction in ATPase activity measured after 60 mins by biomol green reagent based assay; procedure, shortened: as §2
Target sequence in this assay (P55072 whole entry): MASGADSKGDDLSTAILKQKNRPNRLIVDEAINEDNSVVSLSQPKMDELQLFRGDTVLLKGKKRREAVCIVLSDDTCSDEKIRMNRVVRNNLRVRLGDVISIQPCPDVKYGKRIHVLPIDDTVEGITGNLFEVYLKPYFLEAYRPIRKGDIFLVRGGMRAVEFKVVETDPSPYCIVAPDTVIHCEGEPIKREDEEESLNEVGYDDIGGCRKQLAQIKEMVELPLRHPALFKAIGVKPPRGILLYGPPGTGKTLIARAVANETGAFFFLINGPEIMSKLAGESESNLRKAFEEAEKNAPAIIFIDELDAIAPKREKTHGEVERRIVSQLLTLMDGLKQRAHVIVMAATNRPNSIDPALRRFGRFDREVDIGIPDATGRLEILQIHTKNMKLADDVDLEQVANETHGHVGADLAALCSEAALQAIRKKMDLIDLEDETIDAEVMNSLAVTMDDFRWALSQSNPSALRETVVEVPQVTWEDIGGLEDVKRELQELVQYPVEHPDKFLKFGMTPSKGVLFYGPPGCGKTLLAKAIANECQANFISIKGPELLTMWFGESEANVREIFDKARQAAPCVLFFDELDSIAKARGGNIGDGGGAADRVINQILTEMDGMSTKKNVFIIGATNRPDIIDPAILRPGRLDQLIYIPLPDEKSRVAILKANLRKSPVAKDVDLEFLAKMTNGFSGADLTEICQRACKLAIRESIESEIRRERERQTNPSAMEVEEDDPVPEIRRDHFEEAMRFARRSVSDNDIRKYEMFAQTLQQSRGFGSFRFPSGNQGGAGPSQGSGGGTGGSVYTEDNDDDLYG

[11] = Effect on AUP1 expression in human HCT-116 cells at 15 uM measured after 6 hrs by LC-MS/MS analysis relative to control; format: functional; procedure, shortened: as §1
[12] = Effect on SQSTM1 expression in human HCT-116 cells at 30 uM measured after 6 hrs by LC-MS/MS analysis relative to control; format: functional; procedure, shortened: as §1
[13] = Effect on BRIX1 expression in human HCT-116 cells at 15 uM measured after 6 hrs by LC-MS/MS analysis relative to control; format: functional; procedure, shortened: as §1
[14] = Effect on CDK2AP1 expression in human HCT-116 cells at 30 uM measured after 6 hrs by LC-MS/MS analysis relative to control; format: functional; procedure, shortened: as §1
[15] = Selectivity ratio of IC50 for inhibition of proteasomal turnover of p97-independent ODD-luciferase reporter substrate in human HeLa cells to IC50 for inhibition of p97 in human HeLa cells assessed as reduction in proteasomal turnover of p97-dependent reporter substrate UbG76V-GFP
Procedure, shortened: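 HeLa cells stably carrying both UbG76V-GFP and ODD-Luc, in DMEM with 2.5% FBS, received 4 μM MG132 for 60 min at 37°C. After PBS washes they got cycloheximide plus compound for 120 min at 37°C. GFP was read by confocal imaging, then luminescence after D-luciferin (10 min, r.t.). IC50s for each reporter came from quadruplicates.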

[16] = Effect on GOLGA3 expression in human HCT-116 cells at 15 uM measured after 6 hrs by LC-MS/MS analysis relative to control; format: functional; procedure, shortened: as §1
[17] = target: T1, Transitional endoplasmic reticulum ATPase; assay: Inhibition of p97 in human HeLa cells assessed as reduction in proteasomal turnover of p97-dependent reporter substrate UbG76V-GFP incubated for 120 mins by GFP fluorescence imaging
Target sequence in this assay (P55072 whole entry): as above

[18] = Effect on KEAP1 expression in human HCT-116 cells at 30 uM measured after 6 hrs by LC-MS/MS analysis relative to control; format: functional; procedure, shortened: as §1
[19] = Effect on AUP1 expression in human HCT-116 cells at 30 uM measured after 6 hrs by LC-MS/MS analysis relative to control; format: functional; procedure, shortened: as §1
HCT-116 [20] = assay: Antiproliferative activity against human HCT-116 cells after 48 hrs by celltiter-glo luminescence assay; format: functional, cell-based; details: HCT-116, 48 h
[21] = Effect on BRIX1 expression in human HCT-116 cells at 30 uM measured after 6 hrs by LC-MS/MS analysis relative to control; format: functional; procedure, shortened: as §1
HCT-116 [22] = assay: Antiproliferative activity against NMS-873-resistant human HCT-116 cells after 48 hrs by celltiter-glo luminescence assay; format: functional, cell-based
Procedure, shortened: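 CellTiter-Glo viability in HCT116 lines carrying resistance mutations in p97 (CB-5083-resistant: D649A/T688A; NMS-873-resistant: A530T). Cells seeded at 750 or 3000/well within the linear range of a per-line standard curve, in DMEM with 5% FBS. Treated 24 h after seeding with eight three-fold dilutions for 48 h. IC50 from percent growth versus DMSO control; mean ± SEM of four replicate experiments.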

[23] = target: T1, Transitional endoplasmic reticulum ATPase; assay: Inhibition of His6-tagged p97 (unknown origin) expressed in Escherichia coli BL21 (DE3) assessed as reduction in ATPase activity measured after 60 mins in presence of DTT by biomol green reagent based assay; procedure, shortened: as §2
Target sequence in this assay (P55072 2-806 limits assumed): as the sequence (P55072 2-806 limits assumed) above

SMILES: C=CC(=O)Nc1ncnc2c1c(-c1ccccc1)nn2C(C)(C)C
- log2FC [1]: -0.7
- log2FC [2]: 0.58
- log2FC [3]: -0.59
- log2FC [4]: 0.42
- IC50 [5]: 14 µM
- log2FC [6]: -0.33
- inhibition [7]: Active
- IC50 [8]: 82 µM
- IC50 [9]: 35 µM
- IC50 [10]: 600 nM
- log2FC [11]: -0.39
- log2FC [12]: 0.97
- log2FC [13]: 0.52
- log2FC [14]: -0.47
- Selectivity ratio [15]: 20
- log2FC [16]: -0.36
- IC50 [17]: 1600 nM
- log2FC [18]: -1.03
- log2FC [19]: -0.43
- IC50 (HCT-116 [20]): 2700 nM
- log2FC [21]: 0.7
- Activity (HCT-116 [22]): Active
- inhibition [23]: Active
